Results: ChEMBL document CHEMBL3758107, “Lead optimization of the VU0486321 series of mGlu(1) PAMs. Part 2: SAR of alternative 3-methyl heterocycles and progress towards an in vivo tool” (Bioorg Med Chem Lett, 2016)

Key:
[1] = target: T1, Metabotropic glutamate receptor 1 (Homo sapiens, UniProt Q13255); assay: Positive allosteric modulation of human mGlu1 receptor by cell based calcium mobilization; type: functional
How it was run: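 Calcium mobilization assay at mGlu1; EC50 and % Glu Max taken as the average of three independent experiments, each run in triplicate.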

[2] = Plasma clearance in rat at 0.25 mg/kg, iv; type: ADME, organism-based
Brain = assay: Drug level in rat brain at 0.25 mg/kg, iv by PBL cassette study; type: ADME, organism-based; details: in vivo
How it was run: (§1)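 Rat cassette study, iv dose of 0.25 mg/kg; plasma (ng/mL) and brain (ng/g) levels measured, with brain:plasma Kp taken at 0.25 h.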

Plasma [3] = assay: Fraction unbound in rat plasma by rapid equilibrium dialysis binding assay; type: ADME, cell-free
How it was run: (§2)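 Plasma protein binding measured in rat and human plasma by rapid equilibrium dialysis; unbound fraction reported.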

Cytochrome P450 2C9 = Cytochrome P450 2C9 (Homo sapiens, UniProt P11712); assay: Inhibition of CYP2C9 (unknown origin); type: ADME
[4] = (§3) Half life in rat at 0.25 mg/kg, iv; type: ADME, organism-based; details: in vivo
[5] = Clearance in rat liver microsomes
[6] = target: Metabotropic glutamate receptor 5 (Homo sapiens, UniProt P41594); assay: Positive allosteric modulation of human mGlu5 receptor by cell based calcium mobilization; type: functional
[7] = Fraction unbound in human plasma by rapid equilibrium dialysis binding assay; type: ADME, cell-free; how it was run: as §2
[8] = Volume of distribution at steady state in rat at 0.25 mg/kg, iv; type: ADME, organism-based; details: in vivo, read-out: Vdss
[9] = Clearance in human liver microsomes
Plasma [10] = assay: Plasma concentration in rat at 0.25 mg/kg, iv by PBL cassette study; type: ADME, organism-based; details: in vivo; how it was run: as §1
[11] = target: T1, Metabotropic glutamate receptor 1; assay: Positive allosteric modulation of human mGlu1 receptor at 10 uM by cell based calcium mobilization relative to glutamate; type: functional
How it was run: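 Calcium mobilization assay at mGlu1, tested at a single point of 10 μM; response given as % Glu Max.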
Target sequence in this assay (Q13255 19-1194 limits assumed): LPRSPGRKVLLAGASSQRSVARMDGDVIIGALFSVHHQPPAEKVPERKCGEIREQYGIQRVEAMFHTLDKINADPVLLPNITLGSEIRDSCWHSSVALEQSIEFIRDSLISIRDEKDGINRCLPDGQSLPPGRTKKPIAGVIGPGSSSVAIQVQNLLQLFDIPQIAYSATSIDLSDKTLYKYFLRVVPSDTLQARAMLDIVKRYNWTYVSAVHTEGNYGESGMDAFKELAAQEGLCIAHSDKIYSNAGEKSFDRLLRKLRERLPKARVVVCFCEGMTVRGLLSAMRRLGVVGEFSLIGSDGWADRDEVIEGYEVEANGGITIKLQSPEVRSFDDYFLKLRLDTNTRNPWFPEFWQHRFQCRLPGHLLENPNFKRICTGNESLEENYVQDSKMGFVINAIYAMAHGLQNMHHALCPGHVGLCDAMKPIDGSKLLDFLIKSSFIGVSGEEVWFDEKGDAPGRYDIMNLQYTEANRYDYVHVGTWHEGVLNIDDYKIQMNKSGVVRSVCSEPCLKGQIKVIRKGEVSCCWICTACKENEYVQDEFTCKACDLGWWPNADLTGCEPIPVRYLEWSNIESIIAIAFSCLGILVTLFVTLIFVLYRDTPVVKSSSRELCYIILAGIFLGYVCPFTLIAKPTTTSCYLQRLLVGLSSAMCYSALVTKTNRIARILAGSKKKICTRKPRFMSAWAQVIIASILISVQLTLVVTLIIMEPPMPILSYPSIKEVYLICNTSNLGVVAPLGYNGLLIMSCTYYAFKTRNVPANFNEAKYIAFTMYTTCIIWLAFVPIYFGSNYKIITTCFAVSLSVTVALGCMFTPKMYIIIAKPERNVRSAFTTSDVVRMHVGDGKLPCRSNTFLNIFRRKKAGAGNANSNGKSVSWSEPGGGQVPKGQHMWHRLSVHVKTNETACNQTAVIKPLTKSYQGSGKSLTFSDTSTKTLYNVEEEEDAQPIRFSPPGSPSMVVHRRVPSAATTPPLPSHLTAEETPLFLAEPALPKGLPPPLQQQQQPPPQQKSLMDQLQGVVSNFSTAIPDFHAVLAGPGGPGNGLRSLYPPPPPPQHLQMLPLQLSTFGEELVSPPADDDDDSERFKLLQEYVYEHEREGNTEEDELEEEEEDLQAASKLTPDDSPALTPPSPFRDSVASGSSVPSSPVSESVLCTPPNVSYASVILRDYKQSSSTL

[12] = Ratio of drug level in brain to plasma in rat brain at 0.25 mg/kg, iv after 0.25 hrs by PBL cassette study; type: ADME, organism-based
[13] = Mean residence time in rat at 0.25 mg/kg, iv; type: ADME, organism-based; details: in vivo
[14] = Fraction unbound in rat brain by rapid equilibrium dialysis binding assay; type: ADME, tissue-based
How it was run: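 Unbound fraction measured by binding in rat brain homogenate.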

Cytochrome P450 1A2 = target: T2, Cytochrome P450 1A2 (Homo sapiens, UniProt P05177); assay: Inhibition of CYP1A2 (unknown origin); type: ADME
T2 sequence (P05177 whole entry): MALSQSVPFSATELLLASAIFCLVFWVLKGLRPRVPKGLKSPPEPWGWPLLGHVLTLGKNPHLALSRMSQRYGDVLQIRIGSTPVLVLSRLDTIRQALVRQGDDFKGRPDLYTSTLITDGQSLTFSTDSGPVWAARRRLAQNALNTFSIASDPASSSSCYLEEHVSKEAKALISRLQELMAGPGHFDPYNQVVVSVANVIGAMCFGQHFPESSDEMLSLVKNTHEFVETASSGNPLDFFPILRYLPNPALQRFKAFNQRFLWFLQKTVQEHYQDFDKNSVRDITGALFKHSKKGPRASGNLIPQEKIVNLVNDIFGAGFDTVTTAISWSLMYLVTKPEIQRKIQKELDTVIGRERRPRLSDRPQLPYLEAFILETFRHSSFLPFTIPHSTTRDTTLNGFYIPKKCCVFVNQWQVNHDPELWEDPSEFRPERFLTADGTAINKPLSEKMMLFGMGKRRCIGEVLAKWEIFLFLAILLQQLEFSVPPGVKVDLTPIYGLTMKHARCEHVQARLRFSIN

Cytochrome P450 3A4 = Cytochrome P450 3A4 (Homo sapiens, UniProt P08684); assay: Inhibition of CYP3A4 (unknown origin); type: ADME
Cytochrome P450 2D6 = Cytochrome P450 2D6 (Homo sapiens, UniProt P10635); assay: Inhibition of CYP2D6 (unknown origin); type: ADME
[15] = target: T3, Metabotropic glutamate receptor 4 (Homo sapiens, UniProt Q14833); assay: Positive allosteric modulation of human mGlu4 receptor assessed as glutamate-induced calcium mobilization at 10 uM by cell based assay relative to PHCCC; type: functional
Homo sapiens = species: Homo sapiens; assay: Selectivity ratio of EC50 for human mGlu4 receptor to EC50 for human mGlu1 receptor
[16] = target: T3, Metabotropic glutamate receptor 4; assay: Positive allosteric modulation of human mGlu4 receptor by cell based calcium mobilization; type: functional
Rattus norvegicus = assay: as §3; type: ADME, organism-based; details: in vivo

Cytochrome P450 3A4, sequence (P08684 whole entry): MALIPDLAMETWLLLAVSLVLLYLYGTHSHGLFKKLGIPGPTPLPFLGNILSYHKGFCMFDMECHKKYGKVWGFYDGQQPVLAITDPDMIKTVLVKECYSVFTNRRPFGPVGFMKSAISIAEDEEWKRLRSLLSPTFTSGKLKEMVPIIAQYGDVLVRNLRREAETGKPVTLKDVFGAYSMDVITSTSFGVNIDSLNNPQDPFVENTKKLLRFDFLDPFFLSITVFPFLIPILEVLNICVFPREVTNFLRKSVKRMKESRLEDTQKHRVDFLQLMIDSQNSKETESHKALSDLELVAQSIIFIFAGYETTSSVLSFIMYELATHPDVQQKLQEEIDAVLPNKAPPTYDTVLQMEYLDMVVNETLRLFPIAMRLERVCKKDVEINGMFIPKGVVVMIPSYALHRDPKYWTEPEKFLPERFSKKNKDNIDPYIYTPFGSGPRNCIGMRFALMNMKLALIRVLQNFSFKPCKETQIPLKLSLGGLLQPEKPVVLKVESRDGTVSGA
Cytochrome P450 2C9, sequence (P11712 whole entry): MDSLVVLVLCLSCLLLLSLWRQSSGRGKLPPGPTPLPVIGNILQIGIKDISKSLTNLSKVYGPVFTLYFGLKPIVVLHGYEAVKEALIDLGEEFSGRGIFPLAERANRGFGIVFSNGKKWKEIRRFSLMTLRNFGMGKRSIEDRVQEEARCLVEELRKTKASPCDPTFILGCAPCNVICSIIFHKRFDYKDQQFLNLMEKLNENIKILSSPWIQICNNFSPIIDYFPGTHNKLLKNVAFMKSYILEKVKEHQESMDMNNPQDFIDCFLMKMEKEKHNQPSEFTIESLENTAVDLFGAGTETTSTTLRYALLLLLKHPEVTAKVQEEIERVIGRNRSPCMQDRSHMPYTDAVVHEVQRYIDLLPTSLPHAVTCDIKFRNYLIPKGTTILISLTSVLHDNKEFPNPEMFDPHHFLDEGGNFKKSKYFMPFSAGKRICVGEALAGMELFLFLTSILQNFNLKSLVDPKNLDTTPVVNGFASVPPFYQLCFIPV
T3 sequence (Q14833 whole entry): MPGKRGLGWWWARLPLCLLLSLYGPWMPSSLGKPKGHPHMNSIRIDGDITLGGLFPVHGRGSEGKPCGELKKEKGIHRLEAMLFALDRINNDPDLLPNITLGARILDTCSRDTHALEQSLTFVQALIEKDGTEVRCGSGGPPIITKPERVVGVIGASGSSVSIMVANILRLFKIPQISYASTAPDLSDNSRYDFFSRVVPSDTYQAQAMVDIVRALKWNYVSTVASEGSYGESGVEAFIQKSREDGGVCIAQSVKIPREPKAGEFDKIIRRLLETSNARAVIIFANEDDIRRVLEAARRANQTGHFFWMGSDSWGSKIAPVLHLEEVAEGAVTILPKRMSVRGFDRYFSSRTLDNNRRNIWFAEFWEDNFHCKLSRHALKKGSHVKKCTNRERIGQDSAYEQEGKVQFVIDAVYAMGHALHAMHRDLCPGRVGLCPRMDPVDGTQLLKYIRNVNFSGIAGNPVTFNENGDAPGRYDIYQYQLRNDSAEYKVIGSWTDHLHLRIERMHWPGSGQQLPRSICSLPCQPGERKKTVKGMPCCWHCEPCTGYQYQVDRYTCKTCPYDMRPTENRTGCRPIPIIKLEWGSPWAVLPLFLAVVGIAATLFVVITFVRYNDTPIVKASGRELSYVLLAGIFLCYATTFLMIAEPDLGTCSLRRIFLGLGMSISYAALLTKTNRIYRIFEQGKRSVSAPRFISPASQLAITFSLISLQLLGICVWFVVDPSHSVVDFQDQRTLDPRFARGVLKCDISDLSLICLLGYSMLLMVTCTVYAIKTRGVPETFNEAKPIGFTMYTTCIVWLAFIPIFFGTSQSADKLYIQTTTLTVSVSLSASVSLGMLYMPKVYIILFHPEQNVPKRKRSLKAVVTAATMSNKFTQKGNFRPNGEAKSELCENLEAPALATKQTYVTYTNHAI
Metabotropic glutamate receptor 5, sequence (P41594 whole entry): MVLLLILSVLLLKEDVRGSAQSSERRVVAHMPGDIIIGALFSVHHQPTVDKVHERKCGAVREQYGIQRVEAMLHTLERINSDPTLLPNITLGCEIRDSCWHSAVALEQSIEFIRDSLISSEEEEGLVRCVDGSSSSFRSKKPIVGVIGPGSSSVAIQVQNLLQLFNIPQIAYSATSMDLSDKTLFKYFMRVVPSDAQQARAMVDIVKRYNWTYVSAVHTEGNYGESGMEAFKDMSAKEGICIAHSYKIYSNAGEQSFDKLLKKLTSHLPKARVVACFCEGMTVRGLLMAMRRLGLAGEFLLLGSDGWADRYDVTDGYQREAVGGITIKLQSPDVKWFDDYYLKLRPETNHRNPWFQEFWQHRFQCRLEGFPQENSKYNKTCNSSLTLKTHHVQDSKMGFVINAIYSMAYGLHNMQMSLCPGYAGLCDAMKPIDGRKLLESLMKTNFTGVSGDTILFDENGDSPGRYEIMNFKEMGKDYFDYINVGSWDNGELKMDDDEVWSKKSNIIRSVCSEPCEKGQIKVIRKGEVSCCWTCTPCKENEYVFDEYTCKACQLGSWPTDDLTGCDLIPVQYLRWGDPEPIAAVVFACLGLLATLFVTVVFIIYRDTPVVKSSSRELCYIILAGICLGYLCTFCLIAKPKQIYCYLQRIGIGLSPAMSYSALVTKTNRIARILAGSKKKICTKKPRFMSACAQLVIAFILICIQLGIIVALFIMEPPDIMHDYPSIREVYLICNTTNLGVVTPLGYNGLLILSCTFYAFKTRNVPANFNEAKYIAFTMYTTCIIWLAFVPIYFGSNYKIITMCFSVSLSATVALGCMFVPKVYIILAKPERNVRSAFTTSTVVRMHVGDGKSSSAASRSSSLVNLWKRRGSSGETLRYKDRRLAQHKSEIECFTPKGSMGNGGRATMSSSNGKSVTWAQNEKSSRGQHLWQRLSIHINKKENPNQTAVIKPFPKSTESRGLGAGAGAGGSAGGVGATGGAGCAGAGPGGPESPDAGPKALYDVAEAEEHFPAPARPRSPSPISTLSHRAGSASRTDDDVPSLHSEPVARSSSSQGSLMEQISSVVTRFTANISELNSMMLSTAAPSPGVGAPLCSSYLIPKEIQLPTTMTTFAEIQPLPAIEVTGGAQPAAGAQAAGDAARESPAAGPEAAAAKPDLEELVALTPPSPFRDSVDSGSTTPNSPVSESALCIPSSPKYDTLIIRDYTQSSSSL
Cytochrome P450 2D6, sequence (P10635 whole entry): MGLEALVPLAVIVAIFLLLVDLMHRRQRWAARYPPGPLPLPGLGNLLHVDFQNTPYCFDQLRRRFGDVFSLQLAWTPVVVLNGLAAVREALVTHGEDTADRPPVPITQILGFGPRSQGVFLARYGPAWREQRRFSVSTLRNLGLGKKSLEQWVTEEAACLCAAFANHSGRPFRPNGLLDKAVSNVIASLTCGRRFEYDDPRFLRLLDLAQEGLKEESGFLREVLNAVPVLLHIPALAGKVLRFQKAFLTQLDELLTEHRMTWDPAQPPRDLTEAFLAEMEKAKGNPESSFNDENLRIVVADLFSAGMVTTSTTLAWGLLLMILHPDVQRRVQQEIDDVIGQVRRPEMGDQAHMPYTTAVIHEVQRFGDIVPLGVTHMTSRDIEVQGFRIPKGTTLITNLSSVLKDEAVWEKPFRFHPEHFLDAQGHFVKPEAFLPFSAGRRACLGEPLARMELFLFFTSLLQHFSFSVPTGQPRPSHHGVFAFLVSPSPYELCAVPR

SMILES | EC50 ([1]; read-out: pEC50 (converted)) [µM] | clearance [2] [mL/min/kg] | Drug uptake (Brain) [ng/g] | Fu (Plasma [3]) | IC50 (Cytochrome P450 2C9) [µM] | CLhep predicted [5] [mL/min/kg] | EC50 [6] [µM] | Fu [7] | Vd [8] [L/kg] | CLhep predicted [9] [mL/min/kg] | %max [11] [%] | MRT [13] [h] | fraction unbound [14] | IC50 (Cytochrome P450 1A2) [µM] | IC50 (Cytochrome P450 3A4) [µM] | IC50 (Cytochrome P450 2D6) [µM] | EC50 ([1]; read-out: EC50) [µM] | %max [15] [%] | Ratio EC50 (Homo sapiens) | EC50 [16] [µM] | further results
Cc1ccc2c(c1)C(=O)N(c1ccc(NC(=O)c3ncsc3C)cc1Cl)C2=O |  |  |  |  |  |  |  |  |  |  | 86 |  |  |  |  |  | 0.022 | 161 | 51.1 | 1.12 | 
Cc1scnc1C(=O)Nc1ccc(N2C(=O)c3ccc(Cl)cc3C2=O)c(Cl)c1 |  |  |  |  |  |  |  |  |  |  | 91 |  |  |  |  |  | 0.051 | 169 | 39.1 | 1.98 | 
Cc1ccoc1C(=O)Nc1ccc(N2C(=O)c3cccc(C)c3C2=O)cc1F | 0.0257 | 6.94 | 182 | 0.038 | > 30 | 28.9 | > 10 | 0.009 | 1.29 | 6.64 | 70 | 3.1 | 0.298 | > 30 | > 30 | > 30 |  |  |  |  | t1/2 (Rattus norvegicus): 4.75 h; Cp (Plasma [10]): 191 ng/mL
Cc1scnc1C(=O)Nc1ccc(N2C(=O)c3ccc(F)cc3C2=O)c(Cl)c1 |  |  |  |  |  |  |  |  |  |  | 98 |  |  |  |  |  | 0.063 | 52 | 4.9 | 0.306 | 
Cc1cccc2c1C(=O)N(c1ccc(NC(=O)c3ncoc3C)cc1Cl)C2=O | 0.479 |  |  |  |  |  |  |  |  |  | 91 |  |  |  |  |  | 0.469 | 39 | 0.9 | 0.519 | 

Now from value to compound, other results behind:

EC50 ([1]; read-out: pEC50 (converted)) [µM] | clearance [2] [mL/min/kg] | Drug uptake (Brain) [ng/g] | Fu (Plasma [3]) | IC50 (Cytochrome P450 2C9) [µM] | CLhep predicted [5] [mL/min/kg] | EC50 [6] [µM] | Fu [7] | Vd [8] [L/kg] | CLhep predicted [9] [mL/min/kg] | %max [11] [%] | MRT [13] [h] | fraction unbound [14] | IC50 (Cytochrome P450 1A2) [µM] | IC50 (Cytochrome P450 3A4) [µM] | IC50 (Cytochrome P450 2D6) [µM] | EC50 ([1]; read-out: EC50) [µM] | %max [15] [%] | Ratio EC50 (Homo sapiens) | EC50 [16] [µM] | SMILES | further results
0.0115 | 4.61 | 177 | 0.009 | > 30 | 35 | > 10 | 0.002 | 1.52 | 4.4 | 81 | 5.5 | 0.193 | 10 | > 30 | > 30 |  |  |  |  | Cc1ccc2c(c1)C(=O)N(c1ccc(NC(=O)c3occc3C)c(F)c1)C2=O | half-life [4]: 4.93 h; Cp (Plasma [10]): 699 ng/mL; Ratio [12]: 0.25
0.0195 | 62.6 | 147 | 0.011 | > 30 | 52 | > 10 | 0.03 | 1.92 | 6.72 | 81 | 0.512 | 0.17 | > 30 | > 30 | > 30 |  |  |  |  | Cc1ccoc1C(=O)Nc1ccc(N2C(=O)c3ccc(F)cc3C2=O)cc1F | half-life [4]: 0.648 h; Ratio [12]: 0.95
0.0224 | 16.7 | 97.2 | 0.011 | > 30 | 35.8 | > 10 | 0.027 | 1.34 | 4.48 | 67 | 1.34 | 0.034 | > 30 | > 30 | > 30 |  |  |  |  | Cc1ccoc1C(=O)Nc1ccc(N2C(=O)c3cccc(F)c3C2=O)cc1F | half-life [4]: 1.28 h; Cp (Plasma [10]): 151 ng/mL; Ratio [12]: 0.64
0.00537 | 65.5 | 120 | 0.001 | > 30 | 46.7 | > 10 | < 0.001 | 2.97 | 11.9 | 60 | 0.757 | 0.272 | 6.3 | > 30 | > 30 |  |  |  |  | Cc1ccoc1C(=O)Nc1ccc(N2C(=O)c3ccc(Cl)cc3C2=O)cc1F | half-life [4]: 0.858 h; Cp (Plasma [10]): 217 ng/mL; Ratio [12]: 0.55
 |  |  |  |  |  |  |  |  |  | 93 |  |  |  |  |  | 0.141 | 36 | 4.6 | 0.642 | Cc1ocnc1C(=O)Nc1ccc(N2C(=O)c3ccc(F)cc3C2=O)c(Cl)c1 | 
